RGS4 inh: inhibitors of human RGS4 | P49798 | HEK293 M3R/RGS4 inducible, Fluo-4 calcium flux; stronger effect = higher value; triggered by carbachol at its EC20 | AID 463165 | B-score at 10 µM | hit rate 0.45% among 310,000;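 active = B-score, a plate-corrected calcium signal, over three deviations above library mean, with baseline fluorescence within five deviations of library mean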;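 note: RGS4 expression induced by doxycycline in cells with stable M3 receptor; B-score is computed from the integrated fluorescence ratio over baseline after carbachol; higher B-score means a larger calcium signal and so more RGS4 inhibition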
Target sequence (P49798 whole entry, looked up): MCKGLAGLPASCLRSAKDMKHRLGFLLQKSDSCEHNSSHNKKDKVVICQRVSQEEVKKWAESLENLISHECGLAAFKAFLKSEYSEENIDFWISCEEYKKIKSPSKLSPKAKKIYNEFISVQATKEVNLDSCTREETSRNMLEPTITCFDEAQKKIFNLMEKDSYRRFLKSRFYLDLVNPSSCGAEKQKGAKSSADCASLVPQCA
RGS4 act: potentiators or activators of RGS4. HEK293 M3R/inducible RGS4, carbachol calcium flux Fluo4; stronger effect = lower value. B-score at 10 µM. hit rate 0.92% among 310,000. AID 463111;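 active = B-score of the integrated calcium signal more than 4 SD below the library mean, with starting fluorescence not abnormally high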;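 note: negative B-score means reduced calcium response which marks RGS4 activation or potentiation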
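test system = M3R-expressing HEK293 line, RGS4 induced by doxycycline | probe or stimulus = carbachol at ECmax as muscarinic agonist stimulus | timing = dye loading 30 min 37 °C, buffer rest 30 min RT | signal = calcium dye Fluo4 fluorescence | evaluation = B score from integrated fluorescence ratio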
MrgX1 PAM: allosterically activates human MrgX1 receptor signaling; B-score at 10 µM; hit rate 0.63% among 310,000; MrgX1-HEK293, Fluo-4 calcium flux, FDSS; stronger effect = higher value; AID 588675;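 active = plate-corrected calcium response at least 3 library SD above typical, normal starting fluorescence, not activating the receptor alone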;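 note: compound read alongside a low EC10 to EC30 dose of BAM8-22 agonist; peak minus trough fluorescence over baseline measured at the second addition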
Target sequence (Q96LB2 whole entry, looked up): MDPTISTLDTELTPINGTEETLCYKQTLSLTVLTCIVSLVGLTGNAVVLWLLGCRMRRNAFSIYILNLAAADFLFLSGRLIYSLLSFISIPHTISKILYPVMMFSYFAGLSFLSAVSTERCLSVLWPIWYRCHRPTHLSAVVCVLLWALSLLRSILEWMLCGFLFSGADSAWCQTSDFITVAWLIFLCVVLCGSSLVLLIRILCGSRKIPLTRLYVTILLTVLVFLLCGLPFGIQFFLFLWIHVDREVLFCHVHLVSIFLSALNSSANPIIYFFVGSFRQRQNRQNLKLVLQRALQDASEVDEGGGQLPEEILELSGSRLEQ
MrgX1 ag: agonists of human MrgX1 receptor; Q96LB2; MrgX1-HEK293 cells, Fluo-4 calcium fluorescence, agonist mode; stronger effect = higher value; B-score at 10 µM; hit rate 0.44% among 310,000; AID 588627;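 active = calcium response B-score plate-corrected fluorescence ratio at least 3 library SD, with starting fluorescence B-score inside 5 SD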
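Material – MrgX1-expressing HEK293 cells · Input – 15,000 cells seeded per well · Dosing – compound as first of three additions · Times – overnight seeding, then 1 h dark dye loading · Measured by – kinetic Fluo-4 NW fluorescence of intracellular calcium · Read-out – B-scored fluorescence response ratio · Benchmarks – positive and negative control wells on each plate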
MrgX1 antag: human MrgX1 receptor antagonism, primary screen | MRGX1-HEK293 calcium flux, Fluo-4, BAM8-22 antagonism; stronger effect = lower value | B-score at 10 µM | hit rate 1.3% among 310,000 | AID 588676;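 active = calcium-response B-score plate-corrected more than 3 library SD below zero, starting fluorescence within 5 deviations, no agonist response on first addition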;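 note: peak minus trough fluorescence over baseline after final BAM8-22 challenge near maximal dose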
MrgX1 PAM conf: human MrgX1 positive allosteric modulation, re-confirmation | MrgX1-HEK293, Fluo-4 calcium fluorescence, FDSS | AID 602413 | hit rate 13% among 1,200 | activation (ratio percentage), % at 10 µM | shares compounds with MrgX1 PAM;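 active = ratio at least 3 SD above the weak peptide control, stable starting fluorescence, no direct agonism earlier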;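 note: compound followed by low BAM8-22 agonist challenge near EC20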
HEK293 Ca flux: activity in parental HEK293 cells lacking MrgX1. shares compounds with MrgX1 antag. Fluo-4 calcium fluorescence, FDSS. fluorescence ratio F(max-min)/F0 at 10 µM. hit rate 2% among 4,000. AID 624111;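 active = duplicate-averaged calcium fluorescence ratio at least three times the standard deviation of buffer wells, a nonspecific response in parental cells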
HEK293 Ca counter: MrgX1 allosteric activator counter-screen hit in parental HEK293 cells; AID 624114; parental HEK293 calcium flux, Fluo-4 fluorescence ratio; stronger effect = higher value; shares compounds with MrgX1 antag; hit rate 0.4% among 4,000; fluorescence ratio F(max-min)/F0 at 10 µM;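 active = calcium fluorescence ratio, averaged over duplicates, at least 3 SD of the buffer-well ratio, meaning a nonspecific response in receptor-free cells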;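 note: untransfected parental HEK293 lacking MrgX1 used as counterscreen for MrgX1 allosteric activators; fluorescence change taken during the second addition on a kinetic imager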
HEK293 Ca cntr2: MrgX1 activator counter-screen hit in parental HEK293 cells; shares compounds with MrgX1 antag; Fluo-4 calcium fluorescence (FDSS); stronger effect = higher value; fluorescence ratio F(max-min)/F0 at 10 µM; hit rate 8.7% among 4,000;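 active = calcium fluorescence ratio at least three times the spread of buffer wells, meaning a non-specific response in parental cells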
An asterisk follows results filed as active. A selection: hits, their analogues and other compounds. The true share with any hit is near 3.5%.

For Cc1cc(-c2nnnn2-c2ccc(C(F)(F)F)cc2)no1 the results were RGS4 inh inactive, RGS4 act inactive, MrgX1 PAM 7*, MrgX1 ag inactive, MrgX1 antag inactive, MrgX1 PAM conf inactive, HEK293 Ca flux inactive, HEK293 Ca counter inactive and HEK293 Ca cntr2 inactive.
CCN1CCN(CC(=O)Nc2ccc(Cl)c(Cl)c2)C(=O)C1=O was read as RGS4 inh inactive, RGS4 act inactive, MrgX1 PAM 7.7*, MrgX1 ag inactive, MrgX1 antag inactive, MrgX1 PAM conf inactive, HEK293 Ca flux inactive, HEK293 Ca counter inactive and HEK293 Ca cntr2 inactive.
`O=C(COc1ccc(Cl)cc1Cl)NCCCCc1ccccc1` gave RGS4 inh inactive, RGS4 act inactive, MrgX1 PAM inactive, MrgX1 ag inactive and MrgX1 antag inactive.
O=C(/C=C/c1ccccc1)OCc1cnc(Cl)s1 was read as RGS4 inh inactive, RGS4 act inactive, MrgX1 PAM inactive, MrgX1 ag inactive and MrgX1 antag inactive.
`Cc1ccccc1OCC(=O)Nc1ccccc1N1CCCCC1` gave RGS4 inh inactive, RGS4 act inactive, MrgX1 PAM inactive, MrgX1 ag inactive and MrgX1 antag inactive.
Screening CCOC(=O)c1sc(Nc2ccccc2Cl)nc1C returned RGS4 inh inactive, RGS4 act inactive, MrgX1 PAM 13*, MrgX1 ag inactive, MrgX1 antag inactive, MrgX1 PAM conf inactive, HEK293 Ca flux inactive, HEK293 Ca counter inactive and HEK293 Ca cntr2 inactive.
`Cc1ccc2nc(SC(C)C(=O)N3CCOCC3)[nH]c2c1` (stereo not given) gave RGS4 inh inactive, RGS4 act inactive, MrgX1 PAM 7.3*, MrgX1 ag inactive, MrgX1 antag inactive, MrgX1 PAM conf inactive, HEK293 Ca flux inactive, HEK293 Ca counter inactive and HEK293 Ca cntr2 inactive.
`CCOC(=O)/C(C#N)=C/c1cc2ccc(C)cc2nc1Cl` gave RGS4 inh inactive, RGS4 act inactive, MrgX1 PAM inactive, MrgX1 ag inactive and MrgX1 antag inactive.
`O=C(Nc1ccnn1C1CCN(Cc2cccc(F)c2F)CC1)C1CCCC1` gave RGS4 inh inactive, RGS4 act inactive, MrgX1 PAM inactive, MrgX1 ag inactive and MrgX1 antag inactive.
`CCN1CCN(c2nc(C)c3c(n2)CC(C)CC3=O)CC1` (stereo not given) gave RGS4 inh inactive, RGS4 act inactive, MrgX1 PAM 8*, MrgX1 ag inactive, MrgX1 antag inactive, MrgX1 PAM conf inactive, HEK293 Ca flux inactive, HEK293 Ca counter inactive and HEK293 Ca cntr2 inactive.
Screening Cc1ccc(Sc2nnc(-c3ccccc3)cc2C#N)cc1 returned RGS4 inh inactive, RGS4 act inactive, MrgX1 PAM inactive, MrgX1 ag inactive and MrgX1 antag inactive.
`O=c1ccc(-c2ccc(S(=O)(=O)NCC3CCN(Cc4ccccc4F)CC3)s2)n[nH]1` gave RGS4 inh inactive, RGS4 act inactive, MrgX1 PAM inactive, MrgX1 ag inactive and MrgX1 antag inactive.
For CCc1cccc(NS(=O)(=O)c2ccc3c(c2)NC(=O)C(C)S3)c1 (stereo not given) the results were RGS4 inh inactive, RGS4 act inactive, MrgX1 PAM 16*, MrgX1 ag inactive, MrgX1 antag inactive, MrgX1 PAM conf inactive, HEK293 Ca flux inactive, HEK293 Ca counter inactive and HEK293 Ca cntr2 inactive.
NC1=NC[C@H](Cc2ccc(O)cc2)N1CCCCC1CCCCC1 was read as RGS4 inh inactive, RGS4 act inactive, MrgX1 PAM 9.3*, MrgX1 ag inactive, MrgX1 antag inactive, MrgX1 PAM conf inactive, HEK293 Ca flux inactive, HEK293 Ca counter inactive and HEK293 Ca cntr2 inactive.
CC(C)c1ccc(NC(=S)NCCc2c[nH]c3ccccc23)cc1 was read as RGS4 inh inactive, RGS4 act inactive, MrgX1 PAM inactive, MrgX1 ag inactive and MrgX1 antag inactive.
`CC(=O)NCC(=O)NC1CCCc2c1cnn2-c1ccc(C(C)(C)C)cc1` (stereo not given) gave RGS4 inh inactive, RGS4 act inactive, MrgX1 PAM 9*, MrgX1 ag inactive, MrgX1 antag inactive, MrgX1 PAM conf inactive, HEK293 Ca flux inactive, HEK293 Ca counter inactive and HEK293 Ca cntr2 inactive.
`CCOC(=O)N1CCN(c2cc(=O)n(-c3cccc(C)c3)c(=O)[nH]2)CC1` gave RGS4 inh inactive, RGS4 act inactive, MrgX1 PAM 11*, MrgX1 ag inactive, MrgX1 antag inactive, MrgX1 PAM conf inactive, HEK293 Ca flux inactive, HEK293 Ca counter inactive and HEK293 Ca cntr2 inactive.
CCOc1cc(C(=O)Nc2ccncc2)cc(OCC)c1OCC was read as RGS4 inh inactive, RGS4 act inactive, MrgX1 PAM inactive, MrgX1 ag inactive and MrgX1 antag inactive.
For C=CCOc1ccccc1/C=N/NC(=O)Cc1ccc(C)cc1 the results were RGS4 inh inactive, RGS4 act inactive, MrgX1 PAM inactive, MrgX1 ag inactive and MrgX1 antag inactive.
For CC(C)(C)C(=O)[C@@H]1[C@@H]2C(=O)N(C3CCCCC3)C(=O)[C@@H]2[C@H]2c3ccccc3C=CN12 the results were MrgX1 PAM 7*, MrgX1 ag inactive, MrgX1 antag inactive, MrgX1 PAM conf inactive, HEK293 Ca flux inactive, HEK293 Ca counter inactive and HEK293 Ca cntr2 inactive.
For Cc1ccc(-c2cc(C)nc3ncnn23)cc1 the results were RGS4 inh inactive, RGS4 act inactive, MrgX1 PAM 8.9*, MrgX1 ag inactive, MrgX1 antag inactive, MrgX1 PAM conf inactive, HEK293 Ca flux inactive, HEK293 Ca counter inactive and HEK293 Ca cntr2 inactive.
`O=C(CNCC1CCCO1)Nc1ccccc1N1CCCCCC1` (stereo not given) gave RGS4 inh inactive, RGS4 act inactive, MrgX1 PAM 6.9*, MrgX1 ag inactive, MrgX1 antag inactive, MrgX1 PAM conf inactive, HEK293 Ca flux inactive, HEK293 Ca counter inactive and HEK293 Ca cntr2 inactive.
